Measurements published in paper PMC9468552 (Clinical and Translational Science, 2022).
Read-outs that look alike come from different tables or passages of the source.

Columns and labels:
CYP3A4 [1] = biological target: T1, CYP3A4 (Homo sapiens, UniProt P08684); test: Study 008: effect of EDP‐305 on combined oral contraceptive; type: in vivo
CYP3A4 [2] = biological target: T1, CYP3A4; test: Study 004: DDI of EDP‐305; type: in vivo
CYP1A2 = biological target: T2, CYP1A2 (Homo sapiens, UniProt P05177); test: Study 004: DDI of EDP‐305; type: in vivo; conditions: increase in caffeine AUC less than twofold
T2 sequence (P05177 1-516): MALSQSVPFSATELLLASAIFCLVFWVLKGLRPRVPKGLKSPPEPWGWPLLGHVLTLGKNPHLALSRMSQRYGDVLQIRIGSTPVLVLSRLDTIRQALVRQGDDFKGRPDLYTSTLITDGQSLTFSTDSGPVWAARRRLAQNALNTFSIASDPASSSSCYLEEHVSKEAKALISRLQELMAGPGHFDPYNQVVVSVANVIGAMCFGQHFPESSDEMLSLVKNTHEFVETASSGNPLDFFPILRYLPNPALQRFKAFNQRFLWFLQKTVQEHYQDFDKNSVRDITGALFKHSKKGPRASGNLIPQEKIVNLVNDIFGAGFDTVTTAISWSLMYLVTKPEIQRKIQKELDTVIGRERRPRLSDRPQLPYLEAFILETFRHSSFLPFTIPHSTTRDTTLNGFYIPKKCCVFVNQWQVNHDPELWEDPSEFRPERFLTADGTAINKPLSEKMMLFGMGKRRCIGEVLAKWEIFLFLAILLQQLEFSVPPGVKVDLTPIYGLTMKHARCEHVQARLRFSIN

CYP3A4 [3] = biological target: T1, CYP3A4; type: in vivo
CYP3A4 [4] = biological target: T1, CYP3A4; type: in vivo; remark: listed apart in the source
Outline: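 Healthy subjects in a separate part took oral rifampin 600 mg once daily on days 5–16. EDP‐305 10 mg suspension was given on days 1 and 14 after a 10 h fast that continued ≥4 h postdose. Plasma was drawn predose and 0.5–12 h postdose, plus 24, 48 and 72 h before the morning rifampin dose. Analysis used LC–MS/MS and noncompartmental PK. A mixed model on ln values (subject random) gave the geometric LS mean ratio with 90% CI, with EDP‐305 alone as reference.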

CYP3A4 [5] = biological target: T1, CYP3A4; type: in vivo; remark: listed apart in the source
P‐gp [6] = biological target: P‐gp (Homo sapiens, UniProt P08183); type: in vivo
[7] = Study 004: trough levels of EDP‐305 and metabolites with and without probes; type: in vivo, human
Outline: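 Healthy volunteers received single oral midazolam 2 mg and caffeine 200 mg on days 1 and 12, and rosuvastatin 20 mg on days 2 and 13. EDP‐305 was given as a 10 mg/30 ml oral suspension each morning on days 5–15 after an overnight fast. Predose troughs were drawn on days 5, 8 and 10–17. Parent and metabolites were measured by LC–MS/MS (range 0.0300–30.0 ng/ml).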

[8] = Safety/tolerability in the four DDI studies; type: in vivo, human; conditions: all four studies
[9] = cited from earlier work
[10] = radiolabeled mass balance study; ref data on file; Enanta Pharmaceuticals; cited from earlier work
[11] = same dose/formulation; ref data on file; cited from earlier work
[12] = relative bioavailability assessment; ref data on file; cited from earlier work
[13] = test system: cytochrome (CYP) 1A2, 2B6, 2C8, 2C9, 2C19, 2D6, and 3A4 isoenzymes; conditions: standard hepatic microsome studies; preclinical studies; cited from earlier work
CYP1A2, 2B6, and 3A4 = conditions: preclinical studies; cited from earlier work
[14] = test system: messenger RNA (mRNA) for CYP1A2 and CYP3A4; conditions: incubation in liver microsomes (hepatocytes) in the presence of EDP‐305; preclinical studies; cited from earlier work
OATP1B1 and OATP1B3 = conditions: in vitro; ref data on file; cited from earlier work
[15] = test system: BSEP, MRP2, P‐gp, and BCRP transporters; conditions: in vitro; ref data on file; cited from earlier work
BCRP = conditions: in vitro; ref data on file; cited from earlier work
P‐gp [16] = conditions: in vitro; ref data on file; cited from earlier work
[17] = 12‐week phase II study, 132 non‐cirrhotic patients; cited from earlier work
OATP1B1/B3 and BCRP = test: Study 004: DDI of EDP‐305; type: in vivo, human
[18] = EDP‐305 2.5 mg tablet co‐administered with OC
[19] = EDP‐305 10 mg + itraconazole 200 mg q.d. (test)
[20] = EDP‐305 10 mg alone (reference)
[21] = EDP‐305 + itraconazole vs EDP‐305 alone
[22] = EDP‐305 10 mg + rifampin 600 mg q.d. (test)
[23] = EDP‐305 + rifampin vs EDP‐305 alone
[24] = EDP‐305 5 mg tablet + fluconazole 400 mg QD (test)
[25] = EDP‐305 5 mg tablet alone (reference)
[26] = EDP‐305 5 mg tablet + quinidine 300 mg BID (test)
[27] = EDP‐305 + quinidine vs EDP‐305 alone

P‐gp (Homo sapiens, UniProt P08183), sequence (P08183 whole entry): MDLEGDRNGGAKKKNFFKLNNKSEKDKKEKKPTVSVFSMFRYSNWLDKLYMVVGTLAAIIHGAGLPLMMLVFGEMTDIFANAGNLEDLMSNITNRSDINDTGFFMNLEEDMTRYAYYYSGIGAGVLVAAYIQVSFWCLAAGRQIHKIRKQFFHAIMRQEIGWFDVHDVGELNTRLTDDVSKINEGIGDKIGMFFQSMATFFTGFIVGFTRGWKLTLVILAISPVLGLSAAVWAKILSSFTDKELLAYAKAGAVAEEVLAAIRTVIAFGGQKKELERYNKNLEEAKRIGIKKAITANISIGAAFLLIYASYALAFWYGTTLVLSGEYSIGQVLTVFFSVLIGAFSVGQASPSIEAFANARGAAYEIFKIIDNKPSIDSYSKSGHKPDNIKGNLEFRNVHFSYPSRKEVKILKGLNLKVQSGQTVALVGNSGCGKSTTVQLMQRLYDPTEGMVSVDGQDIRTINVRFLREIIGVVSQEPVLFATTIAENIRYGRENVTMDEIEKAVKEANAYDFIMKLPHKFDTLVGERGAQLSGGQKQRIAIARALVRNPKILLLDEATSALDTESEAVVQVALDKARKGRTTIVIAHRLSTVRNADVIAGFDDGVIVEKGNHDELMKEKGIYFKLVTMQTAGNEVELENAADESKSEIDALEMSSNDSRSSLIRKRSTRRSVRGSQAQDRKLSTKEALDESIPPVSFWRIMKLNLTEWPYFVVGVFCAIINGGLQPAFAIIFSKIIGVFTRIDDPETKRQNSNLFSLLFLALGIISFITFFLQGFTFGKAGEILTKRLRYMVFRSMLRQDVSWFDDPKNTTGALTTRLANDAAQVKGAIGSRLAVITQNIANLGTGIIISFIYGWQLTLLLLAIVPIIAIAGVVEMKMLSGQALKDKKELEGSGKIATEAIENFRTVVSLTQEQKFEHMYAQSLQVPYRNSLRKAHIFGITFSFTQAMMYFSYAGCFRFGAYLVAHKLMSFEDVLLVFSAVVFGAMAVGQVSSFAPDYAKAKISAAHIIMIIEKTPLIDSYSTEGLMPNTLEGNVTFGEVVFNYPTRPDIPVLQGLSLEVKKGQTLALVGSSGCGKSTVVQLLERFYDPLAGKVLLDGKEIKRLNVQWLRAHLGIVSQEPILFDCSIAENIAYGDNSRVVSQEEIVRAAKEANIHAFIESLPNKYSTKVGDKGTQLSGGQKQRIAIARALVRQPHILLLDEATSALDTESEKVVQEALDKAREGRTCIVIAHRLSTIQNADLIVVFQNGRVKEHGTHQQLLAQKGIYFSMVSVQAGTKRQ
T1 sequence (P08684 whole entry): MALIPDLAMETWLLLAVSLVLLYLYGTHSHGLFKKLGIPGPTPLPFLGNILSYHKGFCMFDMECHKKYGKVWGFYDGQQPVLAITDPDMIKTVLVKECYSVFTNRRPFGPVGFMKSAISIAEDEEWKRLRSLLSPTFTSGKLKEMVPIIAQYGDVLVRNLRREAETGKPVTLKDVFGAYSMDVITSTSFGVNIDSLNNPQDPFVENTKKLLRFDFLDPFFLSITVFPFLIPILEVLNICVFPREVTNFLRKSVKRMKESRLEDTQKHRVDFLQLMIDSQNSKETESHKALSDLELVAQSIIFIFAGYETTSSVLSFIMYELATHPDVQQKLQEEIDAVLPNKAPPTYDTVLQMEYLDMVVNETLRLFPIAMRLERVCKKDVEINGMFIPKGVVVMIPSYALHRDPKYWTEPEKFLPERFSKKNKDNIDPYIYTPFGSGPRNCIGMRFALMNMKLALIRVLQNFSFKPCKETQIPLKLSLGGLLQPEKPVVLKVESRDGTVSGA

C#C[C@]1(O)CC[C@H]2[C@@H]3CCC4=CC(=NO)CC[C@@H]4[C@H]3CC[C@@]21CC (mixture of isomers) [norelgestromin]
AUC0,t, Geo LSMean ratio (90% CI) (CYP3A4 [1]; OC + EDP‐305 vs OC alone): 0.99 (0.92, 1.05) | Cmax, Geo LSMean ratio (90% CI) (CYP3A4 [1]; OC + EDP‐305 vs OC alone): 0.94 (0.86, 1.02) | AUC(0-t) (CYP3A4 [1]; human, plasma, oral, AUC0,t, Geo LSMean, OC alone (reference), day 21): 25.9 ng·h/mL | Cmax (CYP3A4 [1]; human, plasma, oral, Geo LSMean, OC + EDP‐305 2.5 mg tablet (test), day 21): 2.47 ng/mL | Cmax (CYP3A4 [1]; human, plasma, oral, Geo LSMean, OC alone (reference), day 21): 2.64 ng/mL | Peak and systemic exposures (Cmax and AUC0‐τ), OC + EDP‐305 vs OC alone (CYP3A4 [1]; in words): similar

OCc1ncc2n1-c1ccc(Cl)cc1C(c1ccccc1F)=NC2 [1′‐hydroxymidazolam]
GM AUCR0‐inf, metabolite‐to‐parent ratio (CYP3A4 [2]; midazolam administered alone): 39.1% | GM AUCR0‐inf, metabolite‐to‐parent ratio (CYP3A4 [2]; midazolam administered with EDP‐305): 20.6%

CC[C@H]1[C@@H](O)[C@@H]2[C@H](CC[C@]3(C)[C@@H]([C@H](C)CCNC(=O)NS(=O)(=O)c4ccc(C(C)(C)C)cc4)CC[C@@H]23)[C@@]2(C)CC[C@@H](O)C[C@@H]12 [EDP‐305]
classification as CYP3A4 inhibitor from increase in midazolam AUC (CYP3A4 [2]; increase in midazolam AUC less than twofold): weak inhibitor of CYP3A4 | classification as CYP1A2 inhibitor from increase in caffeine AUC (CYP1A2): weak inhibitor of CYP1A2 | geometric mean t1/2 (CYP3A4 [1]; [18]): 9.6 h | median Tmax (CYP3A4 [1]; [18]): 4.0 h | effect on serum progesterone levels (CYP3A4 [1]; co‐administration of combined OC and EDP‑305): no effect | AUC0,inf, Geo LSMean (CYP3A4 [3]; [19]): 1891.47 ng·h/mL | Cmax, Geo LSMean (CYP3A4 [3]; [19]): 50.48 ng/mL | AUC0,inf, Geo LSMean (CYP3A4 [3]; [20]): 360.31 ng·h/mL | Cmax, Geo LSMean (CYP3A4 [3]; [20]): 31.25 ng/mL | delayed Tmax (CYP3A4 [3]; [21]): 2 fold | longer t1/2 (increase) (CYP3A4 [3]; [21]): 2.79 fold | AUC0,inf, Geo LSMean (CYP3A4 [4]; [22]): 137.92 ng·h/mL | Cmax, Geo LSMean (CYP3A4 [4]; [22]): 27.02 ng/mL | AUC0,inf, Geo LSMean (CYP3A4 [4]; [20]): 393.59 ng·h/mL | Cmax, Geo LSMean (CYP3A4 [4]; [20]): 29.62 ng/mL | AUC0,inf, Geo LSMean ratio (90% CI) (CYP3A4 [4]; [23]): 0.35 (0.30, 0.41) | effect on EDP‐305 peak exposure (CYP3A4 [4]; [23]): no apparent effect | effect on Tmax (CYP3A4 [4]; [23]): no apparent effect | higher CL/F (CYP3A4 [4]; [23]): 2.77 fold | higher Vd/F (CYP3A4 [4]; [23]): 1.79 fold | shorter t1/2 (CYP3A4 [4]; [23]): 0.35 fold | total systemic exposure decreased (CYP3A4 [4]; [23]): ~ 65% | AUC0,inf, Geo LSMean (CYP3A4 [5]; [24]): 1537.60 ng·h/mL | Cmax, Geo LSMean (CYP3A4 [5]; [24]): 57.71 ng/mL | AUC0,inf, Geo LSMean (CYP3A4 [5]; [25]): 408.40 ng·h/mL | Cmax, Geo LSMean (CYP3A4 [5]; [25]): 32.73 ng/mL | CL/F and Vd/F, change (CYP3A4 [5]; EDP‐305 + fluconazole compared to EDP‐305 alone): decreased | t1/2 increased (CYP3A4 [5]; EDP‐305 + fluconazole relative to EDP‐305 alone): increased | AUC0,inf, Geo LSMean (P‐gp [6]; [26]): 367.17 ng·h/mL | Cmax, Geo LSMean (P‐gp [6]; [26]): 31.78 ng/mL | AUC0,inf, Geo LSMean (P‐gp [6]; [25]): 353.24 ng·h/mL | Cmax, Geo LSMean (P‐gp [6]; [25]): 31.64 ng/mL | AUC0,inf, Geo LSMean ratio (90% CI) (P‐gp [6]; [27]): 1.04 (0.95, 1.14) | Cmax, Geo LSMean ratio (90% CI) (P‐gp [6]; [27]): 1.00 (0.92, 1.10) | effect on EDP‐305 peak or systemic exposure (P‐gp [6]; [27]): no apparent effect | effect on Tmax, Vd/F, CL/F, and t1/2 (P‐gp [6]; [27]): minimal effect | steady‐state concentrations achieved ([7]; EDP‐305 10 mg daily from day 5, majority of subjects): ≤ 12 days | effect of co‐administered enzyme or transporter probes on PK ([7]; single doses of midazolam, caffeine, rosuvastatin): no apparent effect | tolerability [8]: well‐tolerated | tolerability ([9]; single doses up to 80 mg, multiple daily doses up to 20 mg for 14 days): well‐tolerated | steady‐state pharmacokinetics reached ([9]; visual inspection of trough concentrations, across all doses): ≤ 9 days | EDP‐305 in urine [10]: not detected | mean recovery of total radioactivity in feces [10]: 78.7% | mean recovery of total radioactivity in urine [10]: 1.42% | exposures in patients with NASH versus healthy subjects [11]: approximately twofold higher | exposures of tablet compared to suspension [12]: approximately twofold higher | potential to inhibit CYP 1A2, 2B6, 2C8, 2C9, 2C19, 2D6, and 3A4 [13]: low potential to inhibit | potential to induce CYP1A2, 2B6, and 3A4 (CYP1A2, 2B6, and 3A4): low potential | effect on mRNA for CYP1A2 and CYP3A4 [14]: concentration‐dependent downregulation | inhibition of OATP1B1 and OATP1B3 (OATP1B1 and OATP1B3): the potential for EDP‐305 to inhibit | inhibition of BSEP, MRP2, P‐gp, and BCRP [15]: low potential to inhibit | BCRP substrate (BCRP): unlikely to be a BCRP substrate | P‐gp substrate (P‐gp [16]): has potential to be a P‐gp substrate | efficacy in patients with fibrotic NASH [17]: reduced hepatic enzyme levels and liver fat

CC(C)c1nc(NS(C)(=O)=O)nc(-c2ccc(F)cc2)c1/C=C/[C@@H](O)C[C@@H](O)CC(=O)O [N‐desmethyl‐rosuvastatin]
GM AUCR0‐inf, metabolite‐to‐parent ratio (OATP1B1/B3 and BCRP; rosuvastatin administered alone): 16.6% | GM AUCR0‐inf, metabolite‐to‐parent ratio (OATP1B1/B3 and BCRP; rosuvastatin administered with EDP‐305): 11.2%
